Screening results as filed in PubChem BioAssay.
Many of the other results were omitted from the sample, so hits are more common in it than they were.
V-ATPase pHluor – regulators of yeast V-ATPase proton pumping, primary screen, pHLuorin cytosolic pH fluorescence; S. cerevisiae; response, % at 10 µM; actives 0.37% (n = 350,000); AID 504577, 2011; in the data active means response mostly above about 7.3%, no sharp cut-off; inactive means mostly below about 5.4%; further: actives read high
p-CIP stab down – p/CIP-EGFP fusion destabilizers, primary screen, fluorescence, F442A cells; actives 0.01% (n = 290,000); Q05BA5; 16 h; decrease of EGFP signal, % at 10 µM;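 active means EGFP signal decrease of at least 30% at 10 µM or well 3 SD below plate mean, unless failing retest; inactive means the rest, including hits failing retest or dose response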
Target sequence (Q05BA5 1-1403): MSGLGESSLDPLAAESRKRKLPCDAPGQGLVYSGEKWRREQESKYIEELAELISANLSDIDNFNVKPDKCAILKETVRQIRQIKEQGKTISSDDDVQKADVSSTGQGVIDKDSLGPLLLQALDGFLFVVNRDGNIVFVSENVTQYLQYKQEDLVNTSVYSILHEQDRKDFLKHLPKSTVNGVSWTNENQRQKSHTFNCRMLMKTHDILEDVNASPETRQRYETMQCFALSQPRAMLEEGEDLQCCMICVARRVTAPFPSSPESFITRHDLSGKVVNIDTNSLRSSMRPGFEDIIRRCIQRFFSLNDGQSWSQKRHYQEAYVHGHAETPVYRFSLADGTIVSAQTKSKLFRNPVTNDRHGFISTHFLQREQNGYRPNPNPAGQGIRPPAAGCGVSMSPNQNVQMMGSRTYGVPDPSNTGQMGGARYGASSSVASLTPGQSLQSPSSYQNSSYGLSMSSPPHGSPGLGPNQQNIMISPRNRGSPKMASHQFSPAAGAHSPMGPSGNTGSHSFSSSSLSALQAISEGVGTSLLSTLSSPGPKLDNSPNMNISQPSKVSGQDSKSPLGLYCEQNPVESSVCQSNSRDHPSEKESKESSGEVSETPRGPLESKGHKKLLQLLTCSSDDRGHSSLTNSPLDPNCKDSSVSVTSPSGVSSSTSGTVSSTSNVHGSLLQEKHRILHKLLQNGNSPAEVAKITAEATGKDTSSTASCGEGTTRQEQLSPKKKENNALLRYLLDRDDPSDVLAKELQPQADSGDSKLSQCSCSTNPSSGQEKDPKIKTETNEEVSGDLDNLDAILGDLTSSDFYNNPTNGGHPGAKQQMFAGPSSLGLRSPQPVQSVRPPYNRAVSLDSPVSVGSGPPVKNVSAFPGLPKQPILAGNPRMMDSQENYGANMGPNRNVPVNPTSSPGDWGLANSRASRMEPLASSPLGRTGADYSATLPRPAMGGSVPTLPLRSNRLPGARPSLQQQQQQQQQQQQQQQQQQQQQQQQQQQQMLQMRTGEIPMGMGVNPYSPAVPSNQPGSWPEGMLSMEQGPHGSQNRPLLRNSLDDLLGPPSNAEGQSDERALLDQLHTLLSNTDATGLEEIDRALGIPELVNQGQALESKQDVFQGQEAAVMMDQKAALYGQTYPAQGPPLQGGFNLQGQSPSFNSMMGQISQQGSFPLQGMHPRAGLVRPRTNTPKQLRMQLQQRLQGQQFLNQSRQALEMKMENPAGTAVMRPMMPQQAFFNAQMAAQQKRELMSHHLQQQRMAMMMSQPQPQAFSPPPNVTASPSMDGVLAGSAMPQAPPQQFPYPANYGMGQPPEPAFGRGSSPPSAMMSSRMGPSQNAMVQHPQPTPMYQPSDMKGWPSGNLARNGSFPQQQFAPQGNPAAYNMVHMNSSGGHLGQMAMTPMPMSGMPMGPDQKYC
Dynein transport – inhibitors of GR-EGFP nuclear translocation, primary screen, dynein cargo transport inhibitor project, imaging, high-content, 3617.4 mouse cells; test concentration mostly 20 µM; stimulated with dexamethasone, 1 µM; active compounds read low; z-score, hits read low; actives 0.47% (n = 220,000); AID 1381, 2008;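 active means plate z-score of nuclear minus cytoplasmic receptor signal below a set negative limit, without overly bright fluorescence or cell loss, cut at about -3.5 in these data, passing the limit was not always enough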;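 further: z-score of nuclear minus cytoplasmic ring GR-EGFP intensity difference per well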
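medium = tetracycline-free induction medium containing charcoal-stripped FBS | probe or stimulus = dexamethasone, 1.0 µM final | timing = 48 h induction, then 1 h compound, then 30 min agonist, 37 °C | detection = automated 10x imaging of fixed Hoechst-stained cells | read-out basis = nuclear versus cytoplasmic GR-EGFP signal, averaged per well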
ABCB6 inh 2 – ABCB6 transporter inhibitors, primary screen, K562-ABCB6 cells, flow cytometry, MLPCN library | actives 0.19% (n = 360,000) | fluorescence ratio to DMSO, % at 10 µM | K562-ABCB6 porphyrin accumulation, 1 h; active compounds read low | ATP-binding cassette sub-family B member 6 (Homo sapiens), Q9NP58;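 active means fluorescence ratio to DMSO below 75%, the collection mean minus 3 SD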;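 further: signal is porphyrin accumulated inside mitochondria; 100% equals median channel fluorescence of DMSO control wells; lower ratio means ABCB6 inhibition with less porphyrin fluorescence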
KCC2 mod – KCC2 cotransporter modulators, thallium flux, primary screen, cell-based, HEK293 KCC2, FluoZin-2 fluorescence, MLSMR | AID 1456, 2008 | KCC2 cells, thallium flux FluoZin-2 fluorescence | B-score of Tl+ flux slope (higher = more flux/activation; lower = inhibition) at 10 µM | actives 2.2% (n = 190,000);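 active means thallium flux slope and its plate-corrected score both differing from the plate sample mean at a set confidence after two filtering rounds, in either direction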;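 further: slope of fluorescence scaled to starting intensity during 10 to 20 s after thallium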
V-ATPase pH SP – yeast V-ATPase proton pumping modulators, confirmation, S. cerevisiae, pH-sensitive GFP, second cherry-pick. response, % at 10 µM. S. cerevisiae pHLuorin cytosolic pH, V-ATPase proton transport. actives 2% (n = 980). shares compounds with V-ATPase pHluor; in the data active means response above about 24%;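 further: plate controls were vehicle wells for no effect and positive control wells for full effect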
The depositor's hits bear a star; / = not tested or not shown.

SMILES	V-ATPase pHluor	p-CIP stab down	Dynein transport	ABCB6 inh 2	KCC2 mod	V-ATPase pH SP
C[n+]1cc[nH]c1SCC(=O)c1ccc(Cl)cc1	7.5*	-1.7	1.46	102.0	-0.822	3.9
COCCn1c(SCC(=O)NNC(=O)c2ccccc2)nc2ccccc2c1=O	10.6*	-3.3	-0.363	102.0	0.649	-2.3
Cc1ccc2[nH]c(=O)c(CN(Cc3ccccc3Cl)C(=O)N3CCOCC3)cc2c1	16.2*	-0.2	-0.395	105.0	-2.29	-2.5
CCCC(c1nnnn1Cc1ccc(OC)cc1)N1CCN(c2ccccc2)CC1 (stereo not given)	2.9	-8.1	1.95	94.0	-1.27	/
COc1ccc(NS(=O)(=O)c2ccc(C)c(C(=O)NCC(c3ccco3)N3CCCCC3)c2)cc1 (stereo not given)	9.9*	/	/	103.0	/	-1.7
Cc1c(N=C2SCC(=O)N2/N=C\c2ccc(Br)cc2)c(=O)n(-c2ccccc2)n1C	2.1	-2.5	-0.656	95.0	0.0697	/
Cc1nc(C)c(-c2ccc(SCc3ccccc3C)nn2)s1	10.3*	-12.2	/	101.0	/	2.0
COCCCNCCOCCOc1ccc(Cl)cc1C(C)(C)C	3.0	3.2	1.32	103.0	0.122	/
c1ccc2c(C(c3nnnn3-c3ccc4c(c3)OCCO4)N3CCCCC3)ccnc2c1 (stereo not given)	/	/	/	96.0	/	/
CCOC(=O)c1c(-c2ccccc2)csc1NC(=O)CSc1ccccc1	0.5	-1.8	-0.521	102.0	-0.0641	/
O=C(NCC(=O)N1CCN(c2ccccc2)CC1)c1cccs1	-1.9	8.7	/	102.0	/	/
N/C(=N\OC(=O)Cc1ccccc1[N+](=O)[O-])c1cccc(Br)c1	13.5*	3.6	-1.27	104.0	-0.526	-2.6
NC(=O)c1cc(NC(=O)CCc2nc3ccccc3s2)cc(C(N)=O)c1	9.6*	-12.1	/	96.0	/	3.7
CC(C)NC(=O)COc1ccccc1C#N	13.9*	-6.0	0.399	100.0	-0.226	-1.6
CCOC(=O)c1ccc(NC(=O)COc2ccccc2CNCCc2ccccc2)cc1	13.5*	10.1	0.484	105.0	1.69	-1.3
O=C(CN1C(=O)NC2(CCCC2)C1=O)OCc1ccc(Cl)cc1Cl	0.2	/	/	98.0	/	/
CCOC(=O)/C(C#N)=C1\C(=O)N(Cc2ccccc2)c2ccccc21	10.4*	-5.3	-0.00317	98.0	0.784	6.5
NC(Cc1ccc(C(F)(F)F)cc1)c1csc(Nc2ccc(C(=O)c3ccccc3)cc2)n1 (stereo not given)	/	/	/	95.0	/	/
CCN(CC)C(=O)[C@H]1CC(CC(=O)NCc2ccc(OC)c(OC)c2)C(=O)N2CCc3c([nH]c4ccccc34)[C@]12C (stereo not given in full)	-1.3	/	/	95.0	/	/
COC(=O)N/N=C\c1c(C)[nH]n(-c2ccccc2)c1=O	-0.6	-4.7	2.07	98.0	-1.29	/
O=C(O)c1cc(NC(=O)c2ccc3c(c2)C(=O)N(Cc2ccccc2)C3=O)cc(C(=O)O)c1	7.6*	6.4	/	97.0	/	-1.7
CN(C)CCNc1oc(COc2ccc(-c3ccccc3)cc2)nc1C#N	-4.2	-16.9	2.95	101.0	-1.31	/
CCCCCC(=O)N1C[C@H](n2cc(-c3ccc(F)cc3)nn2)[C@@H](O)C[C@@H]1c1ccc(C)cc1	6.8*	/	/	97.0	/	-0.9
Fc1ccccc1-c1nc(-c2ccc(Cl)cc2)no1	-3.8	/	2.86	97.0	0.0667	/
COc1ccc(OC)c(S(=O)(=O)Nc2c(NC3CCCCC3)c3ccccc3oc2=O)c1	9.2*	-1.4	/	103.0	/	-3.8
SMILES	V-ATPase pHluor	p-CIP stab down	Dynein transport	ABCB6 inh 2	KCC2 mod	V-ATPase pH SP
CN(CCOc1ccc(-c2ccn(S(=O)(=O)c3ccc(Cl)cc3)n2)cc1)c1ccccn1	10.2*	-16.1	-0.514	91.0	/	1.4
Cc1ccc(NC(C(=O)c2ccccc2)c2ccccc2)cc1 (stereo not given)	-2.3	/	/	101.0	/	/
O=C(CSc1nnc(-c2ccccc2)o1)NC1CC1	-0.1	/	/	102.0	/	-1.4
O=C(NCCC1=CCCCC1)c1cc2ccccc2oc1=O	10.4*	6.7	0.226	102.0	0.338	2.9
Cc1nn(-c2ccc(F)cc2)c(C)c1/C=C/C(=O)N1CCNC(=O)C1	9.3*	1.9	-0.215	100.0	0.0613	-0.4
Cn1ncc([N+](=O)[O-])c1C(=O)N1CCCCCC1	-2.3	-2.5	/	104.0	/	/
CCC[C@H]1CN(c2ccc(Br)cc2)C(=O)[C@@H]1CC(=O)NC	-0.9	/	/	103.0	/	/
COc1ccc(CNC(=O)c2nc(S(=O)(=O)Cc3ccccc3)ncc2Cl)cc1	0.7	-22.3	/	88.0	/	/
CCN(CC)C(=O)CNC(=O)Cc1ccc(Cl)cc1	9.5*	-12.9	-0.249	94.0	0.00691	2.4
N#Cc1nc(COc2ccccc2)oc1N1CCCCCC1	-0.4	1.8	0.052	103.0	-0.718	/
O=C(NCCCN1CCN(CCCNC(=O)c2ccc(F)cc2)CC1)c1ccc(F)cc1	-1.0	3.4	-0.886	92.0	-0.0696	1.1
C=C1C(=O)O[C@@]23[C@H]1CC[C@@H](C)[C@@H]2CC[C@@]1(C)O[C@@H]31	23.1*	/	/	108.0	/	0.1
CCOc1ccc2nc(N3CCCCCC3)sc2c1	-2.1	-3.4	-0.72	99.0	/	/
Cc1c(C=Nc2ccc(S(=O)(=O)CCO)cc2)c(O)[nH]c(=O)c1C#N	1.5	/	/	97.0	/	/
N#C/C(=C(/O)COc1ccc(Br)cc1)c1nnc2n1CCCCC2	7.5*	-0.4	-0.281	99.0	0.356	-1.3
Cc1cccn2c(=O)c(/C=C(\C#N)C(=O)NC3CCS(=O)(=O)C3)c(N3CCC(C)CC3)nc12 (stereo not given)	14.7*	2.8	1.19	98.0	-0.261	-1.1
Cn1c(=O)oc2cc(S(=O)(=O)Nc3ccc(F)cc3)ccc21	7.4*	-8.0	/	99.0	/	1.0
O=C(/C=C/c1ccccc1)CC(O)(c1ccccc1)C(F)(F)F (stereo not given)	-0.2	-8.7	-2.86	100.0	-0.628	/
O=C(NCCNC(=O)c1ccc(F)cc1)c1ccc(F)cc1	0.4	/	/	97.0	/	0.8
COc1ccc(C2=NS(=O)(=O)N(C)C(C(=O)NC3CCCC3)=C2)cc1	7.6	-2.5	/	98.0	/	/
Cc1ccc(S(=O)(=O)n2cnc(C)c2)cc1	13.4*	4.8	/	95.0	/	1.4
CN1CCN(C(=S)NC(=O)c2ccco2)CC1	11.1*	-18.0	0.339	93.0	/	0.4
Cc1sc(NC(=O)Cc2ccc3c(c2)OCO3)nc1-c1ccc2c(c1)CCN2C(=O)c1ccc(F)cc1	10.6*	-1.8	0.0645	90.0	-0.425	-0.9
CCCCCCN1C[C@@H](O)[C@H](n2cc(C3CC3)nn2)C[C@@H]1c1ccccc1	2.7	/	/	94.0	/	/
